From ChEMBL document CHEMBL4118144, “Design, Synthesis, and Testing of Potent, Selective Hepsin Inhibitors via Application of an Automated Closed-Loop Optimization Platform” (J Med Chem, 2018)
Calls of active or inactive are those of the source. The rule behind the calls is not given here.

Tested on: not listed separately
Assay: Chromatographic hydrophobicity index, log D of the compound at pH 7 by HPLC/UV analysis
Type: physicochemical
Details: buffer

| chromatographic logD | Compound |
| --- | --- |
| 1.2 | CCCCC(NS(=O)(=O)c1ccc(C)cc1)C(=O)Nc1ccc(C(=N)N)cc1 (stereo unspecified) |
| 0.5 | Cc1ccc(S(=O)(=O)N2CCCC2C(=O)Nc2ccc(C(=N)N)cc2)cc1 (stereo unspecified) |
| 1.5 | Cc1ccc(S(=O)(=O)NC(CC2CCCC2)C(=O)Nc2ccc(C(=N)N)cc2)cc1 (stereo unspecified) |

Target: T1, Serine protease hepsin (Homo sapiens, UniProt P05981, D161E/R162K)
Assay: Inhibition of recombinant C-terminal His10-tagged human Hepsin (R45 to […] residues) D161E/ R162K double mutant expressed in mouse NS0 cells using Boc-QRR-AMC as substrate after 15 mins by manual fluorescence assay
Details: not given

| IC50 | Compound |
| --- | --- |
| 0.87 µM | Cc1ccc(S(=O)(=O)NC(CCc2ccccc2)C(=O)Nc2ccc(C(=N)N)cc2)cc1 (stereo unspecified) |
| 0.33 µM | N=C(N)c1cccc(C[C@H](NS(=O)(=O)c2ccc3ccccc3c2)C(=O)N2CCCC(C(=O)NCc3cccs3)C2)c1 (stereo partly specified) |

Target: T1, Serine protease hepsin
Assay: Inhibition of recombinant C-terminal His10-tagged human Hepsin (R45 to […] residues) D161E/ R162K double mutant expressed in mouse NS0 cells using Boc-QRR-AMC as substrate after 15 mins by automated fluorescence assay
Details: not given
Method in brief: (§1)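 On-line assay integrated with the flow-synthesis platform: a 20 µL aliquot of each product solution captured automatically, HPLC-purified, then diluted and assayed.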

| Compound | IC50 |
| --- | --- |
| N=C(N)NCCC[C@@H](NC(=O)c1ccc2ccccc2c1O)C(=O)N1CCC[C@@H]1C(N)=O | > 10 µM |
| CC1CNc2c(cccc2S(=O)(=O)N[C@@H](CCCN=C(N)N)C(=O)N2CC[C@H](C)CC2C(=O)O)C1 (stereo partly specified) | > 10 µM |
| CN(C)C(=O)N1CCN(C(=O)[C@@H](Cc2cccc(C(=N)N)c2)NS(=O)(=O)c2ccc3ccccc3c2)CC1 | 6.55 µM |
| CCCCC(NS(=O)(=O)c1ccc(C)cc1)C(=O)Nc1ccc(Br)cc1 (stereo unspecified) | 58 µM |
| COC(=O)N1CCN(C(=O)[C@H](Cc2cccc(C(=N)N)c2)NS(=O)(=O)c2ccc3ccccc3c2)CC1 | 6.19 µM |
| N=C(N)c1ccc(C[C@@H](NC(=O)CNS(=O)(=O)c2ccc3ccccc3c2)C(=O)N2CCCCC2)cc1 | 4.46 µM |
| CCOC(=O)N1CCN(C(=O)[C@@H](Cc2cccc(C(=N)N)c2)NS(=O)(=O)c2c(C(C)C)cc(C(C)C)cc2C(C)C)CC1 | 3.35 µM |

The remaining lines, values ahead:

| IC50 | Compound |
| --- | --- |
| 0.383 µM | CCOC(=O)c1ccc(OC(=O)CCCCCNC(=N)N)cc1 [GABEXATE] |
| 0.005 µM | N=C(N)c1ccc2cc(OC(=O)c3ccc(N=C(N)N)cc3)ccc2c1 [NAFAMOSTAT] |
| 3.14 µM | COC(=O)C(Cc1cccc(C(=N)N)c1)NC(=O)CNS(=O)(=O)c1ccc(C)cc1 (stereo unspecified) |
| 0.5 to 0.9 µM | CCCCC(NS(=O)(=O)c1ccc(C)cc1)C(=O)Nc1ccc(C(=N)N)cc1 (stereo unspecified) |
| 1.13 µM | Cc1ccc(S(=O)(=O)NC(CCc2ccccc2)C(=O)Nc2ccc(C(=N)N)cc2)cc1 (stereo unspecified) |
| 1.5 to 3 µM | Cc1ccc(S(=O)(=O)N2CCCC2C(=O)Nc2ccc(C(=N)N)cc2)cc1 (stereo unspecified) |
| 0.7 µM | Cc1ccc(S(=O)(=O)NC(CC2CCCC2)C(=O)Nc2ccc(C(=N)N)cc2)cc1 (stereo unspecified) |
| 0.676 µM | N=C(N)c1cccc(C[C@H](NS(=O)(=O)c2ccc3ccccc3c2)C(=O)N2CCCC(C(=O)NCc3cccs3)C2)c1 (stereo partly specified) |
| 0.272 µM | N=C(N)c1ccc(/C=C2\CCCC/C(=C\c3ccc(C(=N)N)cc3)C2=O)cc1 |

Target: T2, Urokinase-type plasminogen activator (Homo sapiens, UniProt P00749)
Assay: Inhibition of recombinant C-terminal His10-tagged human uPA (M1 to L431 residues) expressed in mouse NS0 cells using Z-GGR-AMC as substrate after 15 mins by automated fluorescence assay
Details: not given
Method in brief: as §1

| Compound | IC50 |
| --- | --- |
| CCCCC(NS(=O)(=O)c1ccc(C)cc1)C(=O)Nc1ccc(Br)cc1 (stereo unspecified) | 58 µM |
| CCOC(=O)N1CCN(C(=O)[C@@H](Cc2cccc(C(=N)N)c2)NS(=O)(=O)c2c(C(C)C)cc(C(C)C)cc2C(C)C)CC1 | 0.285 µM |

Other lines, results leading:

| IC50 | Compound |
| --- | --- |
| > 10 µM | COC(=O)C(Cc1cccc(C(=N)N)c1)NC(=O)CNS(=O)(=O)c1ccc(C)cc1 (stereo unspecified) |
| 3 to 5 µM | CCCCC(NS(=O)(=O)c1ccc(C)cc1)C(=O)Nc1ccc(C(=N)N)cc1 (stereo unspecified) |
| > 10 µM | Cc1ccc(S(=O)(=O)NC(CCc2ccccc2)C(=O)Nc2ccc(C(=N)N)cc2)cc1 (stereo unspecified) |
| 5.3 to 28 µM | Cc1ccc(S(=O)(=O)N2CCCC2C(=O)Nc2ccc(C(=N)N)cc2)cc1 (stereo unspecified) |
| 16 µM | Cc1ccc(S(=O)(=O)NC(CC2CCCC2)C(=O)Nc2ccc(C(=N)N)cc2)cc1 (stereo unspecified) |
| 2.43 µM | N=C(N)c1cccc(C[C@H](NS(=O)(=O)c2ccc3ccccc3c2)C(=O)N2CCCC(C(=O)NCc3cccs3)C2)c1 (stereo partly specified) |
| 0.484 µM | N=C(N)c1ccc(/C=C2\CCCC/C(=C\c3ccc(C(=N)N)cc3)C2=O)cc1 |

Target: T2, Urokinase-type plasminogen activator
Assay: Inhibition of recombinant C-terminal His10-tagged human uPA (M1 to L431 residues) expressed in mouse NS0 cells using Z-GGR-AMC as substrate after 15 mins by manual fluorescence assay
Details: not given

| IC50 | Compound |
| --- | --- |
| 26 µM | Cc1ccc(S(=O)(=O)NC(CCc2ccccc2)C(=O)Nc2ccc(C(=N)N)cc2)cc1 (stereo unspecified) |
| 6 µM | N=C(N)c1cccc(C[C@H](NS(=O)(=O)c2ccc3ccccc3c2)C(=O)N2CCCC(C(=O)NCc3cccs3)C2)c1 (stereo partly specified) |

Target: T3, Serine protease hepsin (Homo sapiens, UniProt P05981)
Assay: Inhibition of hepsin-mediated conversion of Pro-HGF into active form in human Hs578T cells assessed as decrease in MET phosphorylation at 100 nM preincubated for 30 mins followed by recombinant human pro-HGF addition measured after 30 mins by immunoblot method
Type: cell-based
Details: not given
Method in brief: (§2)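 Hs578T or HCC1937 breast cells incubated with DMSO or inhibitor, then 50 ng/mL recombinant human Pro-HGF added; MET pathway activation (phospho-MET) assessed by immunoblotting.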

T3 sequence (P05981 1-162 limits assumed): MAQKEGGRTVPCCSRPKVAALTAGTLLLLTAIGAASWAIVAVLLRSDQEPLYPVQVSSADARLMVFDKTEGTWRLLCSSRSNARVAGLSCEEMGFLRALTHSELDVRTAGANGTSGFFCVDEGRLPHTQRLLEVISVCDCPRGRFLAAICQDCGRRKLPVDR
T3 sequence (P05981 163-417 limits assumed): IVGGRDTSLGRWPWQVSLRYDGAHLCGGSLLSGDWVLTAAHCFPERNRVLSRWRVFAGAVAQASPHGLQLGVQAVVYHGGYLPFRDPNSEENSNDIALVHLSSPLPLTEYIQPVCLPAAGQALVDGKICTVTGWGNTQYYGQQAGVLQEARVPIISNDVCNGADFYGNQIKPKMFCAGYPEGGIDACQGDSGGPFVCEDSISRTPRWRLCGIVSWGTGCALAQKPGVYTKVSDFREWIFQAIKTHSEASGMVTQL

| inhibition | Compound |
| --- | --- |
| Active | C[C@@H](Oc1cc(-c2cnn(C3CCNCC3)c2)cnc1N)c1c(Cl)ccc(F)c1Cl |

Target: T3, Serine protease hepsin
Assay: Inhibition of doxycycline induced Hepsin in human MCF10A cells assessed as prevention in loss of HAI-1 level at 10 uM preincubated for 30 mins followed by doxycycline addition measured after 6 hrs by Immunoblot assay
Type: cell-based
Details: not given
Method in brief: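 MCF10A-Indu20-hepsin cells (Dox-inducible hepsin) pretreated 30 min with compound or DMSO, then hepsin induced with 100 ng/mL doxycycline for 6 h; HAI-1 protein scored by immunoblot.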

| inhibition | Compound |
| --- | --- |
| inactive | CCOC(=O)N1CCN(C(=O)[C@@H](Cc2cccc(C(=N)N)c2)NS(=O)(=O)c2c(C(C)C)cc(C(C)C)cc2C(C)C)CC1 |

Target: T3, Serine protease hepsin
Assay: Inhibition of hepsin-mediated conversion of Pro-HGF into active form in human HCC1937 cells assessed as decrease in MET phosphorylation at 100 nM preincubated for 30 mins followed by recombinant human pro-HGF addition measured after 30 mins by immunoblot method
Type: cell-based
Details: not given
Method in brief: as §2

| inhibition | Compound |
| --- | --- |
| Active | C[C@@H](Oc1cc(-c2cnn(C3CCNCC3)c2)cnc1N)c1c(Cl)ccc(F)c1Cl |

Target: T3, Serine protease hepsin
Assay: Inhibition of doxycycline induced Hepsin in human MCF10A cells using Boc-QRR-AMC as substrate preincubated for 24 hrs followed by doxycycline induction for 24 hrs and subsequent addition of substrate by fluorescence assay
Type: cell-based
Details: not given

| IC50 | Compound |
| --- | --- |
| 6.49 µM | CCOC(=O)N1CCN(C(=O)[C@@H](Cc2cccc(C(=N)N)c2)NS(=O)(=O)c2c(C(C)C)cc(C(C)C)cc2C(C)C)CC1 |

Target: T3, Serine protease hepsin
Assay: Inhibition of hepsin-mediated conversion of Pro-HGF into active form in human Hs578T cells assessed as decrease in MET phosphorylation at 1 to 10 uM preincubated for 30 mins followed by recombinant human pro-HGF addition measured after 30 mins by immunoblot method
Type: cell-based
Details: not given
Method in brief: as §2

| inhibition | Compound |
| --- | --- |
| Active | CCOC(=O)N1CCN(C(=O)[C@@H](Cc2cccc(C(=N)N)c2)NS(=O)(=O)c2c(C(C)C)cc(C(C)C)cc2C(C)C)CC1 |

Organism: Homo sapiens
Assay: Selectivity ratio of IC50 for recombinant C-terminal His10-tagged human uPA (M1 to L431 residues) to IC50 for recombinant C-terminal His10-tagged human Hepsin (R45 to […] residues) D161E/ R162K double mutant by automated fluorescence assay
Details: not given

| Ratio IC50 | Compound |
| --- | --- |
| 1 | CCCCC(NS(=O)(=O)c1ccc(C)cc1)C(=O)Nc1ccc(Br)cc1 (stereo unspecified) |
| 3 to 10 | CCCCC(NS(=O)(=O)c1ccc(C)cc1)C(=O)Nc1ccc(C(=N)N)cc1 (stereo unspecified) |
| 3 to 9 | Cc1ccc(S(=O)(=O)N2CCCC2C(=O)Nc2ccc(C(=N)N)cc2)cc1 (stereo unspecified) |
| 23 | Cc1ccc(S(=O)(=O)NC(CC2CCCC2)C(=O)Nc2ccc(C(=N)N)cc2)cc1 (stereo unspecified) |

Target: T2, Urokinase-type plasminogen activator
Assay: Inhibition of uPA (unknown origin)
Details: not given
Method in brief: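 uPA inhibition was run as an on-line biochemical assay integrated into the automated flow-synthesis platform. A 20 µL aliquot of each product solution was automatically captured, HPLC-purified, diluted and assayed. Some samples were instead screened manually, either from platform-synthesized material or from off-line synthesis. The read-out is IC50.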

| IC50 | Compound |
| --- | --- |
| > 10 µM | CN(C)C(=O)N1CCN(C(=O)[C@@H](Cc2cccc(C(=N)N)c2)NS(=O)(=O)c2ccc3ccccc3c2)CC1 |

Target: T3, Serine protease hepsin
Assay: Inhibition of recombinant Hepsin (unknown origin)
Details: not given

| IC50 | Compound |
| --- | --- |
| 3 µM | CCOC(=O)N1CCN(C(=O)[C@@H](Cc2cccc(C(=N)N)c2)NS(=O)(=O)c2c(C(C)C)cc(C(C)C)cc2C(C)C)CC1 |

Target: T3, Serine protease hepsin
Assay: Inhibition of doxycycline induced hepsin-mediated loss of desmosomal junctions in human MCF10A cells at 1 to 10 uM preincubated for 30 mins followed by doxycycline addition measured after 6 hrs by desmoglein 2 staining-based confocal immunofluorescence microscopic analysis
Type: cell-based
Details: not given
Method in brief: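 MCF10A-Indu20-hepsin cells on coverslips pretreated 30 min with 1 or 10 µM compound or DMSO, then 100 ng/mL Dox for 6 h. Desmoglein 2 immunofluorescence: continuous pericellular staining scored positive, discontinuous or absent scored negative. Cells counted in 10 fields per treatment across three biological replicates; reported as percentages.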

| inhibition | Compound |
| --- | --- |
| inactive | CCOC(=O)N1CCN(C(=O)[C@@H](Cc2cccc(C(=N)N)c2)NS(=O)(=O)c2c(C(C)C)cc(C(C)C)cc2C(C)C)CC1 |

Organism: Homo sapiens
Assay: Selectivity ratio of IC50 for recombinant C-terminal His10-tagged human uPA (M1 to L431 residues) to IC50 for recombinant C-terminal His10-tagged human Hepsin (R45 to […] residues) D161E/ R162K double mutant by manual fluorescence assay
Details: not given

| Ratio IC50 | Compound |
| --- | --- |
| 30 | Cc1ccc(S(=O)(=O)NC(CCc2ccccc2)C(=O)Nc2ccc(C(=N)N)cc2)cc1 (stereo unspecified) |
| 18 | N=C(N)c1cccc(C[C@H](NS(=O)(=O)c2ccc3ccccc3c2)C(=O)N2CCCC(C(=O)NCc3cccs3)C2)c1 (stereo partly specified) |
